The text below walks through data of ChEMBL document CHEMBL3421632, “Rational design of triazololipopeptides analogs of kisspeptin inducing a long-lasting increase of gonadotropins” (J Med Chem, 2015).

One may read the EC50 as the midpoint of the concentration-response curve.

The test system of test [1] is Ovis aries. In words: Increase in total plasma LH level in anoestrus Ile-de-France ewe at 1 to 15 nmol, iv by radioimmunoassay. Type of test: functional, organism-based. In outline:
(§1)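 Intact acyclic anoestrous Ile-de-France ewes (3–5 y, 55–70 kg), jugular catheter placed the day before. Single iv bolus of 1–15 nmol/ewe. Basal LH taken every 10 min for 30 min, then every 10 min for 2 h, every 20 min for 4 h, then hourly. Plasma LH by RIA (1051-CY-LH standard, sensitivity 0.1 ng/mL). Peak, duration and AUC derived; mean ± SEM, N = 4–6.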

In test [2] the test system is Ovis aries. Nature of the test: Increase in total plasma LH level in anoestrus Ile-de-France ewe at 15 nmol, iv by radioimmunoassay. Type of test: functional. The essentials: as §1
For test [3], the system named is Ovis aries. Nature of the test: Increase in peak plasma LH level in anoestrus Ile-de-France ewe at 15 nmol, iv by radioimmunoassay (reference value: 0.3 +/- 0.15 ng/ml). The test is classed as functional. The essentials:
as §1

Test [4] deals with Ovis aries. In words: Increase in peak plasma LH level in anoestrus Ile-de-France ewe at 15 nmol, iv by radioimmunoassay relative to untreated control. Type of test: functional. The essentials: as §1
Test [5] relates to Ovis aries. Nature of the test: Increase in time duration of increase of plasma LH level in anoestrus Ile-de-France ewe at 1 to 15 nmol, iv by radioimmunoassay. The test is classed as functional, organism-based. In outline: as §1
For test [6], the system named is Ovis aries. In words: Increase in FSH level in anoestrus Ile-de-France ewe at 15 nmol, iv by radioimmunoassay. Type of test: functional, organism-based. In outline: (§2)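 Intact acyclic anoestrous Ile-de-France ewes (3–5 y, 55–70 kg), jugular catheter placed the day before. Single iv bolus. Basal sampled every 10 min for 30 min, then every 10 min for 2 h, every 20 min for 4 h, then hourly. Plasma FSH measured by RIA with Tucker reagents (sensitivity 0.1 ng/mL), AUC computed; mean ± SEM, N = 4–6.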

The species named for test [7] is Homo sapiens. Nature of the test: Selectivity index, ratio of EC50 for human NPFF1R to EC50 for human wild-type KISS1R.
The target of test [8] is Neuropeptide FF receptor 1 (Homo sapiens, UniProt Q9GZQ6). Nature of the test: Agonist activity at human NPFF1R expressed in CHO cells assessed as effect on forskolin-induced cAMP accumulation after 15 mins by luminescence based assay. Type of test: functional, cell-based. The essentials:
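CHO cells stably expressing hNPFF1R (Gαi-coupled), transfected with GloSensor; seeded 30 000 cells/well 24 h before, PBS-washed twice, loaded with GloSensor cAMP reagent 2 h. Compound added, luminescence read 15 min, then 300 nM forskolin + 0.25 mM IBMX added and read a further 120 min. Signal AUC plotted against concentration, sigmoid fit for EC50.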
On the technique in general: Cyclic AMP is a second messenger, typically raised through Gs and lowered through Gi signalling.

Test [9] has as its system Ovis aries. In words: Increase in FSH level in anoestrus Ile-de-France ewe at 5 nmol, iv by radioimmunoassay. Type of test: functional, organism-based. In outline:
as §2

Test [10] concerns Ovis aries. In words: Increase in peak plasma LH level in anoestrus Ile-de-France ewe at 1 nmol, iv by radioimmunoassay (reference value: 0.3 +/- 0.09 ng/ml). Type of test: functional. The essentials: as §1
For test [11], the system named is Ovis aries. In words: Increase in FSH level in anoestrus Ile-de-France ewe at 1 nmol, iv by radioimmunoassay. The test is classed as functional, organism-based. In outline:
as §2

Test [12] concerns Ovis aries. In words: Increase in peak plasma LH level in anoestrus Ile-de-France ewe at 5 nmol, iv by radioimmunoassay (reference value: 0.2 +/- 0.09 ng/ml). Type of test: functional. In outline:
as §1

The test system of test [13] is Ovis aries. In words: Increase in time duration of increase of plasma LH level in anoestrus Ile-de-France ewe at 15 nmol, iv by radioimmunoassay. The test is classed as functional. In outline: as §1
In test [14] the test system is Ovis aries. Nature of the test: Increase in peak plasma LH level in anoestrus Ile-de-France ewe at 5 nmol, iv by radioimmunoassay relative to untreated control. The test is classed as functional. In outline: as §1
For test [15], the target named is KiSS-1 receptor (Homo sapiens, UniProt Q969F8). In words: Agonist activity at human wild-type KISS1R expressed in HEK293 cells assessed as induction of intracellular Ca2+ mobilization after 30 mins by Fluo4 NW Ca2+ assay. The test is classed as functional, cell-based. The essentials:
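HEK293 stably expressing HA-tagged wild-type human KISS1R, plated 40 000 cells/well 48 h prior. Loaded with Fluo4 NW dye 30 min at 37 °C plus 30 min at rt. Basal read 5× at 7 s intervals, compound added (final 1 pM–1 μM), Ca2+ followed 7 min. Mean basal subtracted, AUC plotted against concentration, sigmoid fit gives EC50. Nontransfected HEK293 served as control.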

For test [16], the system named is Ovis aries. In words: Increase in total plasma LH level in anoestrus Ile-de-France ewe at 1 nmol, iv by radioimmunoassay. Type of test: functional. The essentials: as §1
The test system of test [17] is Ovis aries. In words: Increase in maximal amplitude of plasma LH level in anoestrus Ile-de-France ewe at 1 to 15 nmol, iv by radioimmunoassay. The test is classed as functional, organism-based. In outline: as §1

Activity calls are given as the source filed them. The rule behind the calls is not given here. *1 amine or outer side, *2 acyl side, *3 side chain or, on linkers, in order; H or OH if unused. Where a SMILES comes first, the peptide text is derived from it. Side-chain parts run from the residue outwards. [ ]: non-standard residue; d: D form. The star is where a group is joined. Glyψ(1,4-Tz)Leu = CC(C)C[C@@H](C(=O)[*:2])n1cc(CN[*:1])nn1; γGlu = O=C(O)[C@H](CCC(=O)[*:2])N[*:1]; Palmitoyl = CCCCCCCCCCCCCCCC(=O)* Bounds are passed on as bounds.

Chain of Neuropeptide FF receptor 1 (Q9GZQ6 whole entry): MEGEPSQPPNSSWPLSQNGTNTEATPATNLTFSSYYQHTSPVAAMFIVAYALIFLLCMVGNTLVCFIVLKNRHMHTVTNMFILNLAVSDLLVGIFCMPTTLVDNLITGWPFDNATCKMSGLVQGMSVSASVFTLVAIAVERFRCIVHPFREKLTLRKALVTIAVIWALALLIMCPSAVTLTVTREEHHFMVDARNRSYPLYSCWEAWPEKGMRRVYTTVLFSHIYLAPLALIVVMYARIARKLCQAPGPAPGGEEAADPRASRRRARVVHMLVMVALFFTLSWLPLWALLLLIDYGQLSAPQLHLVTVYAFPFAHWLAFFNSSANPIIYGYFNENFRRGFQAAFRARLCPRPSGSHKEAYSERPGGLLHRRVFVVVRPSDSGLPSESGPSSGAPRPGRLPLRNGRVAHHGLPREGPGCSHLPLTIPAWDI
Chain of KiSS-1 receptor (Q969F8 whole entry): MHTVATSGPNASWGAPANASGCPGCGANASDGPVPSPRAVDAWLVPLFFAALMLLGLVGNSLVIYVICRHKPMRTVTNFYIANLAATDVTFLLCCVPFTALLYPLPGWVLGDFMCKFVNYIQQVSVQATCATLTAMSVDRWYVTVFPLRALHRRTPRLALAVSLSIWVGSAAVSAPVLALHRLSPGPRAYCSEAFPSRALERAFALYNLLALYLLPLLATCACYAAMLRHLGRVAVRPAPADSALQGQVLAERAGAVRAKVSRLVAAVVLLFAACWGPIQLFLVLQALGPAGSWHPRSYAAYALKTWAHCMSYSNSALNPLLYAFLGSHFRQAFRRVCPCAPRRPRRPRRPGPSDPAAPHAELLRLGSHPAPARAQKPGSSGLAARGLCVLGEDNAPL

Regarding `CCCCCCCCCCCCCCCC(=O)N[C@@H](CCC(=O)NCCCC[C@H](NC(=O)[C@H](Cc1ccc(O)cc1)NC(C)=O)C(=O)N[C@@H](Cc1c[nH]c2ccccc12)C(=O)N[C@@H](CC(N)=O)C(=O)N[C@@H](CO)C(=O)N[C@@H](Cc1ccccc1)C(=O)NCc1cn([C@@H](CC(C)C)C(=O)N[C@@H](CCCNC(=N)N)C(=O)N[C@@H](Cc2ccc(O)cc2)C(N)=O)nn1)C(=O)O` (Ac-YK([γGlu-Palmitoyl])WNSF[Glyψ(1,4-Tz)Leu]RY-NH2), the Activity result is “Dose-dependent effect” in [1]; 2400 ng·min/mL in test [2]; 13.3 ng/mL in test [3]; “Dose-dependent effect” in [5]; 1.1 ng/mL in test [10]; 5.3 ng/mL in test [12]. Moreover, the Activity in test [16] is 274 ng·min/mL; in test [17] it was “Dose-dependent effect”. Moreover, the “fold change (FC)” value in [4] stood at 40; in [14] it was 25. In [6], the result was Active. For the same compound, the Ratio EC50 in [7] is over 100. In addition, the results for the EC50 in test [8] and in test [15] were 222 nM and 1.6 nM, respectively. Also, the outcome in [9] and in test [11] was inactive. Further, in [13], the Time is over 9 h.
